The record followed here is PubChem BioAssay.

Assay [1] in a line: inhibitors of TNFa-induced NFkB p65 translocation, primary screen, imaging, HUVEC, MLSMR starter and 10KST1 sets (AID 438;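 active = inhibition above 20% together with a positive visual image hit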;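 note: compound added about 3h40 before a 20 min TNFalpha stimulation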;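 for inhibition: signal is the nuclear over cytoplasmic p65 intensity ratio per well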). Conditions: HUVEC TNFa-induced p65 nuclear translocation; cell count: measured here: nuclei count (cytotoxicity indicator), at 2.08 µM; inhibition: at 2 µM, stronger effect = higher value, 0% TNFa-plus-vehicle, 100% no-TNFa wells.
The nature of assay [2]: inhibitors of mutant huntingtin aggregation, primary screen, imaging, exon1htt(103Q)mCFP cells, high-content imaging (AID 483;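 active = visual image review flags a hit and inhibition of aggregation exceeds 20%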;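 note: compound exposure lasted 3 days before fixation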;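 for nuclei count: percent of the per-plate median nuclei count of sample wells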). To be noted: exon1htt(103Q)mCFP cell line, aggregate imaging, at 2 µM; inhibition of aggregation: stronger effect = higher value; nuclei count: measured here: cell count, toxicity.
Assay [3] in a line: inhibitors of E-selectin induction by TNFa, primary screen, imaging, HUVEC, immunofluorescence, MLSMR starter and 10KST1 sets (AID 487;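 active = visually confirmed hit in the image check and inhibition above 20%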;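 for inhibition: signal is fraction of cell area covered by stained E-selectin grains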;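 for nuclei count: 100% = median nuclei count of all wells on the same plate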). Conditions: HUVEC TNFalpha-induced E-selectin immunofluorescence imaging, at 2 µM; inhibition: stronger effect = higher value; nuclei count: measured here: cell number, toxicity.
Assay [4] deals with Voltage-gated potassium channel subunit beta-2 (Rattus norvegicus) (UniProt P62483). In words: KvBeta enzyme negative modulators, primary screen, biochemical, NADPH fluorescence (AID 622;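 active = fluorescence slope higher than the sample average by over 3 SD, cut at about -0.22 in these data, passing the limit was not always enough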;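 note: slope of raw intensity against log time taken from 70 to 1610 s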). To be noted: recombinant KvBeta, 4-cyanobenzaldehyde reduction, at 10 µM, stronger effect = higher value.
The target is the same in assay [5]. In words: KvBeta positive modulators, primary screen, biochemical, NADPH fluorescence (AID 623).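 Note: fluorescence intensity change per second fitted from 20 to 320 s.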 Conditions: Recombinant KvBeta, NADPH fluorescence decrease slope, 10 min; at 10 µM; stronger effect = lower value.
Assay [6] deals with Alpha-2C adrenergic receptor (Homo sapiens) (UniProt P18825). In words: modulators of alpha2C/GIRK thallium flux, primary screen, cell-based, HEK293 alpha2C/GIRK1/2 (AID 624;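 active = fluorescence slope after compound addition differing from the mean of all screened samples at 99.7% confidence, in either direction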;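 note: slope of fluorescence ratio to pre-addition baseline per second over 15 to 24 s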). To be noted: thallium flux BTC fluorescence, at 10 µM, actives lie on both sides.
Assay [7] in a line: inhibitors of larval lipid processing in zebrafish, primary screen, whole organism, PED6 fluorescence, gall bladder and intestine (AID 686;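 active = a full or partial loss of lipid-probe fluorescence in the fish gall bladder, intestine or both, judged by eye; inactive = no fluorescence loss, or compound toxic to the fish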;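 note: larvae 5 to 7 days old with five fish per well; signal comes from phospholipase A2 cleavage of quenched PED6 carried via bile; overnight exposure to compound and PED6 before scoring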). To be noted: Zebrafish larvae PED6 lipid processing, fluorescence scoring; screened at 20 µM (by protocol). The procedure, abridged:
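system = live zebrafish larvae aged 5-7 days, whole organism | probe or stimulus = ingested quenched lipid PED6 at 100 nM | doses = 20 µM single dose | timing = overnight exposure | detection = fluorescence microscopy with visual scoring of gall bladder and intestine | read-out = visual per-well fluorescence inhibition score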

A short description of assay [8]: inhibitors of Sendai virus-induced IRF3 signaling, primary screen, TLR/RLR signaling modifier project, cell-based, Sendai virus stimulus, luciferase, 10K MLSCN set (AID 602276;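 active = inhibition at or above 50% at 10 µM; inactive = inhibition below 50%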;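 note: firefly luciferase from ISG56 promoter only with Renilla not read in this screen; 0% = Sendai virus plus DMSO and 100% = medium plus DMSO without virus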). To be noted: HEK293 RL24 IRF3 luciferase reporter, at 10 µM, stronger effect = higher value. A general note: In a reporter assay the amount or activity of a reporter protein is the signal.
Assay [9] in a line: inhibitors of poly I:C-induced TLR3 signaling, primary screen, cell-based, poly I:C stimulus, luciferase, 10K MLSCN set (AID 602277;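 active = inhibition of the reporter signal at or above 50%; inactive = inhibition below 50%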). To be noted: HEK293-TLR3 RL24 IRF3 luciferase reporter, at 10 µM, stronger effect = higher value.
For assay [10], the target named is Muscarinic acetylcholine receptor M4 (Homo sapiens) (UniProt P08173). The experiment in a line: compounds altering M4/GIRK thallium flux, either direction, primary screen, M4 allosteric agonist project, cell-based, HEK293 M4/GIRK, BTC-AM (AID 625;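 active = fluorescence slope after compound addition differing from the mean of all tested samples at 99.7% confidence, mostly higher but some lower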;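 note: thallium influx through GIRK channels coupled to M4 in HEK293 cells with BTC-AM dye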). Conditions: at 10 µM, actives lie on both sides. The procedure, abridged:
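Material – HEK293 cells with M4 receptor and GIRK channels · Buffer or medium – pH 7.3 thallium assay buffer · Doses – one dose, 10 µM final · Timing – cells overnight at 37 °C, BTC-AM loading 1 h, reads 2 min total · Measured by – kinetic fluorescence with BTC-AM dye · Controls – carbachol and DMSO controls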

Activity calls are given as the source filed them.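 Rule for the calls, unless noted: active = NADPH fluorescence slope more negative than the mean of all samples by about 3 SD, 99.7% confidence; inactive = the rest.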

Sequence of Voltage-gated potassium channel subunit beta-2 (Rattus norvegicus) (P62483 whole entry, looked up): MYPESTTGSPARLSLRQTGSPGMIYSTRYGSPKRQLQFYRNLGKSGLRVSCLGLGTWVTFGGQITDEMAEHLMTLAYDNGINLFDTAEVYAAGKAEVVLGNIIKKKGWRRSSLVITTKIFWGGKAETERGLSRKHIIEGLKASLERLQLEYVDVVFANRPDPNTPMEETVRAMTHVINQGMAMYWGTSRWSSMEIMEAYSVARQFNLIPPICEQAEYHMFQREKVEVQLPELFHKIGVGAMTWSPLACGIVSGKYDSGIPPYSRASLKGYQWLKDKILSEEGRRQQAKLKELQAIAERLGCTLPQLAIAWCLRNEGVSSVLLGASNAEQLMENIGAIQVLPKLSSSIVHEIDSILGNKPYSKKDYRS
Sequence of Muscarinic acetylcholine receptor M4 (Homo sapiens) (P08173 whole entry, looked up): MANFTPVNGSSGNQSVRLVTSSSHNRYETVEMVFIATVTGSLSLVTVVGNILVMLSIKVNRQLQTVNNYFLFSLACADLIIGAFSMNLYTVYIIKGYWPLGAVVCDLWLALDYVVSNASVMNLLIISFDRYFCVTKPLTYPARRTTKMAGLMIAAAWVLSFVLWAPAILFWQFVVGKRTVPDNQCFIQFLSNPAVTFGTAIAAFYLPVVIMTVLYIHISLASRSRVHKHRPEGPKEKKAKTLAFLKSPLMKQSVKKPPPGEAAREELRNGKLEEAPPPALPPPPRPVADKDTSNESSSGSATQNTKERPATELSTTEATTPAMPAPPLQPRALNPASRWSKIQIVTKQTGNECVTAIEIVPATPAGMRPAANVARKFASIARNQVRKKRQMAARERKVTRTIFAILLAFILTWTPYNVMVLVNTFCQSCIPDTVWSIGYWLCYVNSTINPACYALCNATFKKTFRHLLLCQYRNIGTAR
Sequence of Alpha-2C adrenergic receptor (Homo sapiens) (P18825 whole entry, looked up): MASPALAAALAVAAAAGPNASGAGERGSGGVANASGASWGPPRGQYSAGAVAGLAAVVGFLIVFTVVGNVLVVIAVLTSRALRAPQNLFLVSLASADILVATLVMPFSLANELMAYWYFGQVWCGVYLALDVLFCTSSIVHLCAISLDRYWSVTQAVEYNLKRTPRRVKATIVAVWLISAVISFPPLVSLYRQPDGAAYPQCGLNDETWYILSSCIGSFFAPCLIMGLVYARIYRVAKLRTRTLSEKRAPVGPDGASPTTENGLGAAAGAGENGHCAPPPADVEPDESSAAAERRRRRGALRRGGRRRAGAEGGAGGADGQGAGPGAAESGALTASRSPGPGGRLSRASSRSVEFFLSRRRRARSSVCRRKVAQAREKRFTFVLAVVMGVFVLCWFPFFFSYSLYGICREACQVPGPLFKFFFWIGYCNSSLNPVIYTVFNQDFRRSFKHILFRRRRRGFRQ

By inhibition is commonly meant the drop in the measured response relative to a control, in per cent. For the molecule `O=C(Cn1c(=O)oc2ccccc21)N1CCN(c2ccccc2)CC1`, the cell count in [1] is 421. Moreover, the inhibition in assay [1] was 2.6% (inactive); in [3] it was -10.5% (inactive); in [8], 8.94% (inactive); in assay [9], 14.4% (inactive). The inhibition of aggregation in [2] was 10% (inactive). In addition, the nuclei count in [2] was found to be 99.1%; in [3] it was 114%. Besides, in assay [4], the fluorescence slope was -0.407 (inactive). Further, in assay [5], the NADPH fluorescence slope was -4.3e-05 (inactive). For the same molecule, in assay [6], the slope is 0.00535 (inactive). The result in assay [7] was inactive.

In the case of `Cc1ccc(NC(=O)CC2Nc3ccccc3NC2=O)cc1Cl` (configuration not stated), the cell count in [1] turned out to be 357. The inhibition in assay [1] was 1.4% (inactive); in [3], -45.4% (inactive); in assay [8], -4.9% (inactive); in assay [9], -16.9% (inactive). Besides, in assay [2], the inhibition of aggregation is 14.7% (inactive). The nuclei count stood at 84.3% in assay [2] and 99.7% in [3]. The fluorescence slope was -0.545 (inactive) in assay [4] and 0.00597 (inactive) in [10]. Further, in assay [5], the NADPH fluorescence slope is -1.9e-05 (inactive).

With `O=C(COC(=O)C1=COCCO1)Nc1ccccc1Oc1ccccc1`, the cell count in assay [1] came to 672. Further, the inhibition in assay [1] is 9.6% (inactive); in assay [3], -33.5% (inactive); in assay [8] it was 1.11% (inactive); in assay [9] it was 8.4% (inactive). Moreover, in [2], the inhibition of aggregation was 31% (inactive). Moreover, the nuclei count was found to be 90.2% in assay [2] and 103% in assay [3]. The fluorescence slope was -0.541 (inactive) in assay [4] and 0.00561 (inactive) in [10]. Besides, the NADPH fluorescence slope in [5] is -2.5e-05 (inactive).

Turning to `CC(=O)NCCn1ccc2ccccc21`, the cell count in assay [1] is 272. For the same molecule, the inhibition in assay [1] is 14.1% (inactive); in assay [3], -55.1% (inactive); in assay [8] it was 16.6% (inactive); in assay [9] it was 20.7% (inactive). The inhibition of aggregation in assay [2] was 17.6% (inactive). The values for the nuclei count in assay [2] and in [3] were 93% and 99.6%, respectively. The fluorescence slope in [4] was -0.518 (inactive); in [10] it was 0.00841 (inactive). The NADPH fluorescence slope in assay [5] was 0.000103 (inactive).

On to `COc1ccc(C(=O)Nc2ccc(S(=O)(=O)Nc3nccnc3OC)cc2)cc1OC`, for which, in assay [1], the cell count was found to be 459. The inhibition is 8.1% (inactive) in [1], -126% (inactive) in [3], 21.5% (inactive) in assay [8] and 34.3% (inactive) in assay [9]. Besides, in assay [2], the inhibition of aggregation is 4.1% (inactive). Besides, the nuclei count in assay [2] was 101%; in assay [3], 123%. Also, the results for the fluorescence slope in [4] and in assay [10] were -0.601 (inactive) and 0.0057 (inactive), respectively. For the same molecule, the NADPH fluorescence slope in [5] was 6.9e-06 (inactive).

Regarding `Cc1[nH]c(=O)[nH]c(=O)c1S(=O)(=O)N1c2ccc(F)cc2CCC1C` (configuration not stated), the cell count in assay [1] came out at 307. Besides, the inhibition in assay [1] was -3.4% (inactive); in [3], -175% (inactive); in [8], 9.62% (inactive); in [9], 21.9% (inactive). Moreover, the inhibition of aggregation in assay [2] was -5% (inactive). In addition, the nuclei count in assay [2] stood at 112%; in [3], 96.2%. Further, the fluorescence slope was -0.461 (inactive) in assay [4] and 0.00639 (inactive) in [10]. The NADPH fluorescence slope in assay [5] was -3.2e-05 (inactive).

With `Cc1ccc(-c2nnn(CC(=O)N(CC3CCCO3)C(C(=O)NC(C)(C)C)c3ccc(F)cc3)n2)o1` (configuration not stated), the cell count in [1] stood at 415. Further, the inhibition in [1] is 5.7% (inactive); in assay [3], -64% (inactive); in assay [8], 9.86% (inactive); in [9], 15.3% (inactive). For the same molecule, the inhibition of aggregation in assay [2] is 3.4% (inactive). The nuclei count in assay [2] was found to be 112%; in assay [3], 118%. The fluorescence slope was -0.563 (inactive) in assay [4] and 0.00486 (inactive) in assay [10]. The NADPH fluorescence slope in assay [5] is -3.8e-05 (inactive).

Turning to `CCOC(=O)c1ccc(NC(=O)CCNc2c(N3CCCC3)c(=O)c2=O)cc1`, in assay [1], the cell count was determined as 266. Further, the inhibition in assay [1] is 0% (inactive); in [3], -20.2% (inactive); in [8], 4.44% (inactive); in assay [9], 10.6% (inactive). Also, the inhibition of aggregation in [2] was 26.6% (inactive). Besides, the nuclei count came to 70.7% in assay [2] and 117% in assay [3]. Also, the fluorescence slope in assay [4] is -0.609 (inactive); in [10] it was 0.00478 (inactive). Also, in assay [5], the NADPH fluorescence slope was 5.7e-06 (inactive).

In the case of `O=C(CCN1CCN(CCO)CC1)Nc1ccc(OCc2ccccc2)cc1`, the cell count in assay [1] was determined as 278. The inhibition is 4.8% (inactive) in [1], -29.4% (inactive) in assay [3], -11.3% (inactive) in [8] and 0.289% (inactive) in assay [9]. Besides, the inhibition of aggregation in assay [2] is -5.1% (inactive). Also, the values for the nuclei count in [2] and in assay [3] were 98.3% and 105%, respectively. Moreover, the results for the fluorescence slope in assay [4] and in assay [10] were -0.584 (inactive) and 0.00748 (inactive), respectively. Moreover, the NADPH fluorescence slope in assay [5] was -2.1e-05 (inactive).

Take `O=C(CCCC(=O)N(CC(=O)NC1CCCCC1)Cc1ccc2c(c1)OCO2)Nc1ccccn1`: in assay [1], the cell count came to 395. The inhibition in assay [1] was 4.2% (inactive); in [3], -237% (inactive); in assay [8] it was 15.4% (inactive); in [9], 25.3% (inactive). Further, in assay [2], the inhibition of aggregation is -3% (inactive). For the same molecule, the nuclei count in assay [2] turned out to be 91%; in assay [3] it was 110%. Moreover, the fluorescence slope is -0.479 (inactive) in assay [4] and 0.00636 (inactive) in assay [10]. Further, the NADPH fluorescence slope in assay [5] is 3.7e-05 (inactive).

`CCCN(S(=O)(=O)c1ccc(OCC)cc1)S(=O)(=O)c1cccs1`: the cell count in assay [1] was found to be 457. The inhibition in [1] is 7.4% (inactive); in [3], -52.8% (inactive); in [8], -4.95% (inactive); in [9], 2.38% (inactive). The inhibition of aggregation in assay [2] is -7.2% (inactive). The nuclei count was found to be 109% in assay [2] and 101% in assay [3]. Besides, the fluorescence slope in assay [4] is -0.481 (inactive); in assay [10], 0.00646 (inactive). The NADPH fluorescence slope in assay [5] was 0.0001 (inactive).

Turning to `Cc1nc2ccccc2c(=O)n1NC(=O)Nc1ccccc1`, the cell count in assay [1] is 592. In addition, the inhibition in assay [1] is 0% (inactive); in assay [3], -41.3% (inactive); in [8], 12.6% (inactive); in [9], -4.39% (inactive). Moreover, the inhibition of aggregation in assay [2] is 17.7% (inactive). In addition, the nuclei count came out at 83.8% in assay [2] and 97.5% in assay [3]. For the same molecule, in assay [4], the fluorescence slope was -0.359 (inactive). In assay [5], the NADPH fluorescence slope is -2.7e-05 (inactive). The slope in assay [6] is 0.00703 (inactive). In assay [7], the molecule was classed as inactive.

With `COc1ccc(N2CCC(CNS(=O)(=O)c3cccc(C(F)(F)F)c3)C2)cc1` (configuration not stated), the cell count in assay [1] was found to be 385. Besides, the inhibition in assay [1] is 5.3% (inactive); in [3], -33.3% (inactive); in assay [8], 7.7% (inactive); in assay [9] it was 2.96% (inactive). Also, in assay [2], the inhibition of aggregation is 30.1% (active). Besides, the nuclei count is 92.1% in [2] and 132% in [3]. The fluorescence slope in assay [4] was -0.494 (inactive); in [10] it was 0.00389 (inactive). In addition, in assay [5], the NADPH fluorescence slope is -0.000248 (inactive).

Turning to `C#CCOC(=O)C1C2C=CC(C2)C1C(=O)O` (configuration not stated), the cell count in [1] was 394. Further, the inhibition is 9.9% (inactive) in [1], -317% (inactive) in [3], 4.82% (inactive) in assay [8] and 0.62% (inactive) in assay [9]. For the same molecule, the inhibition of aggregation in assay [2] is 7.3% (inactive). Moreover, the nuclei count in assay [2] was determined as 87.7%; in [3], 115%. Also, in assay [4], the fluorescence slope is -0.341 (inactive). The NADPH fluorescence slope in [5] was -6.5e-05 (inactive). Besides, the slope in assay [6] is 0.00609 (inactive). Moreover, in [7], the result was inactive.
